Assay results reported in ChEMBL document CHEMBL2380300, “Identification of new peptide amides as selective cathepsin L inhibitors: the first step towards selective irreversible inhibitors?” (Bioorg Med Chem Lett, 2013).
Square brackets hold non-standard residues; d marks the D form. Peptide text beside a SMILES is read from it. * marks the point of attachment. ξ: configuration not given here. Bip = N[C@@H](Cc1ccc(-c2ccccc2)cc1)C(=O)O; Phe(4-NH2) = Nc1ccc(C[C@H](N)C(=O)O)cc1; Cbz = O=C(OCc1ccccc1)*; ξPip = O=C(O)C1CCCCN1

What was measured:
Homo sapiens [1] = species: Homo sapiens; test: Selectivity ratio of Ki for recombinant cathepsin-K (unknown origin) to Ki for recombinant cathepsin-L (unknown origin)
How it was run: (§1)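 FK = Ki(CatK)/Ki(CatL) and FS = Ki(CatS)/Ki(CatL). Each Ki comes from recombinant enzyme kinetics over a minimum of four inhibitor concentrations, each measured in duplicate.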

Homo sapiens [2] = species: Homo sapiens; test: Selectivity ratio of Ki for recombinant cathepsin-S (unknown origin) to Ki for recombinant cathepsin-L (unknown origin); how it was run: as §1
Cathepsin K = biological target: T1, Cathepsin K (Homo sapiens, UniProt P43235); test: Inhibition of recombinant cathepsin-K (unknown origin) using Z-Phe-Arg-AMC as substrate by fluorescence assay
T1 sequence (P43235 whole entry): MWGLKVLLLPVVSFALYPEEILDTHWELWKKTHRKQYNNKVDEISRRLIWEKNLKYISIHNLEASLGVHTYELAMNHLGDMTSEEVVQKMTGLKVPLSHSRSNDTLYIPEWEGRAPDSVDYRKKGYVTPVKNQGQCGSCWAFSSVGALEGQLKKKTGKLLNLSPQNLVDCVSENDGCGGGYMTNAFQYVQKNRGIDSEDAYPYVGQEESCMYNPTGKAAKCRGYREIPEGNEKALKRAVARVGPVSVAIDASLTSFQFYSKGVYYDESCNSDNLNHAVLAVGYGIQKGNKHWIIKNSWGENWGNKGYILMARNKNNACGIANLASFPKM
How it was run: (§2)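 Recombinant enzyme kinetics. Inhibitor stocks were quantified by amino-acid analysis. Ki was obtained from a minimum of four inhibitor concentrations, each run in duplicate.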

Cathepsin S = Cathepsin S (Homo sapiens, UniProt P25774); test: Inhibition of recombinant cathepsin-S (unknown origin) using Z-Val-Arg-AMC as substrate by fluorescence assay; how it was run: as §2
Homo sapiens [3] = species: Homo sapiens; test: Selectivity ratio of Ki for recombinant cathepsin-B (unknown origin) to Ki for recombinant cathepsin-L (unknown origin)
How it was run: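 Selectivity factor FB = Ki(CatB)/Ki(CatL). Both Ki values come from kinetic runs with the recombinant enzymes, each using at least three inhibitor concentrations in duplicate.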

Cathepsin B = Cathepsin B (Homo sapiens, UniProt P07858); test: Inhibition of recombinant cathepsin-B (unknown origin) using Z-Arg-Arg-AMC as substrate by fluorescence assay
How it was run: (§3)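 Kinetic assay with recombinant enzyme. Peptide amide stock concentrations were set by amino-acid analysis. Ki was derived from at least three inhibitor concentrations, each measured in duplicate.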

Procathepsin L = Procathepsin L (Homo sapiens, UniProt P07711); test: Inhibition of recombinant cathepsin-L (unknown origin) using Z-Phe-Arg-AMC as substrate by fluorescence assay; how it was run: as §3
Chain of Procathepsin L (P07711 whole entry): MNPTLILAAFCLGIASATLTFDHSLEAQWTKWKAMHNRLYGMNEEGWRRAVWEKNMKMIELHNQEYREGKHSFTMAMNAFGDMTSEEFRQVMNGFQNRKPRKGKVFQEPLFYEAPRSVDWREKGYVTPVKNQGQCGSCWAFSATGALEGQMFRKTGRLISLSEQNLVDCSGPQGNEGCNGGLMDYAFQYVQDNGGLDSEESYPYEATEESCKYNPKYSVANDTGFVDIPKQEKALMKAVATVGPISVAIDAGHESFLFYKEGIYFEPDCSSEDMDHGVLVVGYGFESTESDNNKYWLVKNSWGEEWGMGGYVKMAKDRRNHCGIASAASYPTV

Chain of Cathepsin S (P25774 whole entry): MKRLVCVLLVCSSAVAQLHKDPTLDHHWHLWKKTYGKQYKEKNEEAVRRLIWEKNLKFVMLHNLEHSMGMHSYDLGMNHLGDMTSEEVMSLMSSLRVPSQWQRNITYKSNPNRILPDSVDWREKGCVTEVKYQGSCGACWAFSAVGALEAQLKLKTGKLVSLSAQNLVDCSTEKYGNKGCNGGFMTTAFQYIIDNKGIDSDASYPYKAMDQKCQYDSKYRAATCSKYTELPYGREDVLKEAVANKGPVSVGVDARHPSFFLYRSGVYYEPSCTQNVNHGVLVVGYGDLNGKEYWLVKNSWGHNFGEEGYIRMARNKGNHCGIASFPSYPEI

| Ratio Ki (Homo sapiens [1]) | Ratio Ki (Homo sapiens [2]) | Ki (Cathepsin K) [µM] | Ki (Cathepsin S) [µM] | Ratio Ki (Homo sapiens [3]) | Ki (Cathepsin B) [µM] | Ki (Procathepsin L) [µM] | SMILES |
| --- | --- | --- | --- | --- | --- | --- | --- |
| 11 | 13 | 47 | 56 | 810 | 3410 | 4.2 | NCCCC[C@H](NC(=O)[C@H](Cc1ccccc1)NC(=O)OCc1ccccc1)C(N)=O |
| – | – | – | – | 30 | 148 | 5 | NCCCC[C@H](NC(=O)[C@H](Cc1ccccc1)NC(=O)c1ccc(N)nc1)C(N)=O |
| – | – | – | – | – | – | 28 | NC(=O)[C@H](N)NC(=O)[C@H](Cc1ccccc1)NC(=O)OCc1ccccc1 |
| – | – | – | – | 156 | 389 | 2.5 | Cc1cccc(-c2ccc(C[C@H](NC(=O)OCc3ccccc3)C(=O)N[C@@H](CCCCN)C(N)=O)cc2)c1 |
| – | – | – | – | 272 | 706 | 2.6 | CC(=O)Oc1ccc(C(=O)N[C@@H](Cc2ccccc2)C(=O)N[C@@H](CCCCN)C(N)=O)cc1 |
| – | – | – | – | 15 | 80 | 5.5 | NCCCC[C@H](NC(=O)[C@H](Cc1ccccc1)NC(=O)c1ccccn1)C(N)=O |
| 198 | 11 | 147 | 8.5 | 1760 | 1300 | 0.74 | N=C(N)NCCC[C@H](NC(=O)OCc1ccccc1)C(=O)N[C@@H](Cc1ccccc1)C(=O)N[C@@H](CCCCN)C(N)=O (Cbz-Arg-Phe-Lys-NH2) |
| – | – | – | – | 54 | 135 | 2.5 | NCCCC[C@H](NC(=O)[C@H](Cc1ccccc1)NC(=O)CCc1ccc(O)cc1)C(N)=O |
| – | – | – | – | 96 | 135 | 1.4 | NCCCC[C@H](NC(=O)[C@H](Cc1ccc(O)cc1)NC(=O)OCc1ccccc1)C(N)=O (Cbz-Tyr-Lys-NH2) |
| – | – | – | – | 111 | 7100 | 64 | CSCC[C@H](NC(=O)[C@H](Cc1ccccc1)NC(=O)OCc1ccccc1)C(N)=O (Cbz-Phe-Met-NH2) |
| – | – | – | – | 425 | 1020 | 2.4 | CC(=O)Oc1cccc(C(=O)N[C@@H](Cc2ccccc2)C(=O)N[C@@H](CCCCN)C(N)=O)c1 |
| – | – | – | – | 9 | 84 | 9 | NCCCC[C@H](NC(=O)[C@H](Cc1ccccc1)NC(=O)c1ccc(-c2ccccc2)cc1)C(N)=O |
| – | – | – | – | 24 | 100 | 4.2 | NCCCC[C@H](NC(=O)[C@H](Cc1c[nH]c2ccccc12)NC(=O)OCc1ccccc1)C(N)=O (Cbz-Trp-Lys-NH2) |
| – | – | – | – | 310 | 4340 | 14 | CC(C)C[C@H](NC(=O)[C@H](Cc1ccccc1)NC(=O)OCc1ccccc1)C(N)=O (Cbz-Phe-Leu-NH2) |
| – | – | – | – | 169 | 3390 | 20 | Cc1cccc(C)c1C(=O)N[C@@H](Cc1ccccc1)C(=O)N[C@@H](CCCCN)C(N)=O |
| – | – | – | – | 64 | 1730 | 27 | NC(=O)[C@H](CCCC(N)O)NC(=O)[C@H](Cc1ccccc1)NC(=O)OCc1ccccc1 (stereo partly specified) |
| – | – | – | – | – | – | 16 | C[C@H](NC(=O)[C@H](Cc1ccccc1)NC(=O)OCc1ccccc1)C(N)=O |
| – | – | – | – | 312 | 312 | 1 | CC(C)(C)c1ccc(C(=O)N[C@@H](Cc2ccccc2)C(=O)N[C@@H](CCCCN)C(N)=O)cc1 |
| – | – | – | – | 18 | 56 | 3.1 | NCCCC[C@H](NC(=O)[C@H](Cc1c[nH]cn1)NC(=O)OCc1ccccc1)C(N)=O (Cbz-His-Lys-NH2) |
| – | – | – | – | 12 | 349 | 28 | N=C(N)NCCC[C@H](NC(=O)[C@H](Cc1ccccc1)NC(=O)OCc1ccccc1)C(N)=O (Cbz-Phe-Arg-NH2) |
| – | – | – | – | 20 | 134 | 6.8 | NCCCC[C@H](NC(=O)[C@H](Cc1ccccc1)NC(=O)c1c(F)c(F)c(F)c(F)c1F)C(N)=O |
| – | – | – | – | 187 | 860 | 4.6 | NCCCC[C@H](NC(=O)[C@H](Cc1ccccc1)NC(=O)c1ccnc(-c2cc(C(=O)O)ccn2)c1)C(N)=O |
| – | – | – | – | 636 | 2040 | 3.2 | NCCCC[C@H](NC(=O)[C@H](Cc1ccccc1)NC(=O)CCc1ccccc1)C(N)=O |

| Ratio Ki (Homo sapiens [1]) | Ratio Ki (Homo sapiens [2]) | Ki (Cathepsin K) [µM] | Ki (Cathepsin S) [µM] | Ratio Ki (Homo sapiens [3]) | Ki (Cathepsin B) [µM] | Ki (Procathepsin L) [µM] | SMILES |
| --- | --- | --- | --- | --- | --- | --- | --- |
| – | – | – | – | 66 | 113 | 1.7 | Cc1ccc(-c2ccc(C[C@H](NC(=O)OCc3ccccc3)C(=O)N[C@@H](CCCCN)C(N)=O)cc2)cc1 |
| – | – | – | – | 113 | 261 | 2.3 | NCCCC[C@H](NC(=O)[C@H](Cc1ccccc1)NC(=O)c1ccc(Br)cc1)C(N)=O |
| 200 | 233 | 24 | 28 | 325 | 39 | 0.12 | NCCCC[C@H](NC(=O)[C@H](Cc1ccc(-c2cccs2)cc1)NC(=O)OCc1ccccc1)C(N)=O |
| – | – | – | – | 80 | 623 | 7.8 | NCCCC[C@H](NC(=O)[C@H](Cc1ccccc1)NC(=O)C1=CCCC1)C(N)=O |
| – | – | – | – | 651 | 1760 | 2.7 | NCCCC[C@H](NC(=O)[C@H](Cc1ccccc1)NC(=O)c1cc([N+](=O)[O-])ccc1Cl)C(N)=O |
| – | – | – | – | 9 | 26 | 2.9 | CN(C)c1ccc(C(=O)N[C@@H](Cc2ccccc2)C(=O)N[C@@H](CCCCN)C(N)=O)cc1 |
| – | – | – | – | 28 | 74 | 2.6 | NCCCC[C@H](NC(=O)[C@H](Cc1ccc(-c2ccc(-c3ccccc3)cc2)cc1)NC(=O)OCc1ccccc1)C(N)=O |
| – | – | – | – | 595 | 1550 | 2.6 | CNCCCC[C@H](NC(=O)[C@H](Cc1ccccc1)NC(=O)OCc1ccccc1)C(N)=O |
| – | – | – | – | 21 | 38 | 1.8 | NCCCC[C@H](NC(=O)[C@H](Cc1ccc(-c2cccc(N)c2)cc1)NC(=O)OCc1ccccc1)C(N)=O |
| – | – | – | – | – | – | 17 | CC(C)[C@H](NC(=O)[C@H](Cc1ccccc1)NC(=O)OCc1ccccc1)C(N)=O (Cbz-Phe-Val-NH2) |
| – | – | – | – | 11 | 245 | 23 | Cc1ccccc1-c1ccc(C[C@H](NC(=O)OCc2ccccc2)C(=O)N[C@@H](CCCCN)C(N)=O)cc1 |
| 1640 | 51 | 639 | 20 | 2140 | 835 | 0.39 | NCCCC[C@H](NC(=O)[C@H](Cc1ccccc1)NC(=O)[C@H](Cc1c[nH]c2ccccc12)NC(=O)OCc1ccccc1)C(N)=O (Cbz-Trp-Phe-Lys-NH2) |
| – | – | – | – | 8.4 | 51 | 6.1 | NCCCC[C@H](NC(=O)[C@H](Cc1ccccc1)NC(=O)C1CCCCN1)C(N)=O (stereo partly drawn) (H-[ξPip]-Phe-Lys-NH2) |
| – | – | – | – | 32 | 77 | 2.4 | NCCCC[C@H](NC(=O)[C@H](Cc1ccc(-c2ccccc2)cc1)NC(=O)OCc1ccccc1)C(N)=O (Cbz-[Bip]-Lys-NH2) |
| – | – | – | – | 34 | 58 | 1.7 | NCCCC[C@H](NC(=O)[C@H](Cc1ccc(-c2cccc(Cl)c2)cc1)NC(=O)OCc1ccccc1)C(N)=O |
| – | – | – | – | 107 | 2790 | 26 | NC(=O)[C@H](Cc1ccc(N)cc1)NC(=O)[C@H](Cc1ccccc1)NC(=O)OCc1ccccc1 (Cbz-Phe-[Phe(4-NH2)]-NH2) |
| – | – | – | – | – | – | 14 | NC(=O)[C@H](Cc1c[nH]cn1)NC(=O)[C@H](Cc1ccccc1)NC(=O)OCc1ccccc1 (Cbz-Phe-His-NH2) |
| – | – | – | – | 703 | 2460 | 3.5 | NCCC[C@H](NC(=O)[C@H](Cc1ccccc1)NC(=O)OCc1ccccc1)C(N)=O |
| – | – | – | – | 506 | 3550 | 7 | NCCCC[C@H](NC(=O)[C@H](Cc1ccccc1)NC(=O)[C@H](CCC(N)=O)NC(=O)OCc1ccccc1)C(N)=O (Cbz-Gln-Phe-Lys-NH2) |
| – | – | – | – | 301 | 301 | 1 | NCCCC[C@H](NC(=O)[C@H](Cc1ccccc1)NC(=O)c1ccc2ccccc2c1)C(N)=O |
| 319 | 46 | 284 | 41.1 | 1680 | 1490 | 0.89 | NCCCC[C@H](NC(=O)[C@H](Cc1ccccc1)NC(=O)[C@H](CCCCN)NC(=O)OCc1ccccc1)C(N)=O (Cbz-Lys-Phe-Lys-NH2) |
| 473 | 27 | 213 | 12 | 2630 | 1180 | 0.45 | CC(C)C[C@H](NC(=O)OCc1ccccc1)C(=O)N[C@@H](Cc1ccccc1)C(=O)N[C@@H](CCCCN)C(N)=O (Cbz-Leu-Phe-Lys-NH2) |
